Measurements reported in ChEMBL document CHEMBL1122522, “Conformationally restricted retinoids” (1984).
Each block holds one compound with its values, some of them ahead of it.

Experiments:
[1] = molecular target: T1, Ornithine decarboxylase (Mus musculus) (UniProt P00860); assay: Inhibition of the induction of ornithine decarboxylase in mouse epidermis by the tumor promoter 12-O-tetradecanoylphorbol-13-acetate (ODC) at dose 17 nmol * p<0.001
T1 sequence (whole entry): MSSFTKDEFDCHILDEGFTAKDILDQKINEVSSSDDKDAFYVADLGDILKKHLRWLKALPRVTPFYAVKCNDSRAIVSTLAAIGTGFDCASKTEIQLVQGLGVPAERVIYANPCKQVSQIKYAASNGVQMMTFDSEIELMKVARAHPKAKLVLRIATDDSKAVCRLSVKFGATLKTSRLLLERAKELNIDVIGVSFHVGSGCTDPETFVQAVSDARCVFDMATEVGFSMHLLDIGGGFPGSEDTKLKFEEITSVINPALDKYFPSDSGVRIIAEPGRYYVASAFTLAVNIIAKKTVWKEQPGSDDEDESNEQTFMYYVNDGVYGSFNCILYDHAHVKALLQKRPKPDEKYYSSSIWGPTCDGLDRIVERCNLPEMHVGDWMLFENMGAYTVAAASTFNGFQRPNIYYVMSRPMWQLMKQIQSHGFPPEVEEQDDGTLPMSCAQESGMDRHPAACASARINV

[2] = tested on: Cricetinae gen. sp.; assay: Activity of compound the was expressed as ratio of active hamster tracheal organ cultures(TOC) to the total cultures at 10e-11 M concentration; 7/7; assay type: functional, Cricetulus griseus, Trachea; conditions: in the assay text read “10e-9 M” for “100 pM”
Method in brief: (§1)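 Tracheal organ cultures came from vitamin A-deficient hamsters. Each culture was scored for reversal of keratinization and reported as active cultures out of total cultures at each retinoid concentration tested (10⁻⁸ to 10⁻¹² M). The protocol followed earlier published methods.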

[3] = molecular target: T1, Ornithine decarboxylase (Mus musculus); assay: Inhibition of the induction of ornithine decarboxylase in mouse epidermis by the tumor promoter 12-O-tetradecanoylphorbol-13-acetate (ODC) at dose 1.7 nmol * p<0.001
[4] = tested on: Cricetinae gen. sp.; assay: Molarity required to effect reversal of keratinization in 50% of cultures.; assay type: functional, Cricetulus griseus
[5] = tested on: Cricetinae gen. sp.; assay: Activity of compound the was expressed as ratio of active hamster tracheal organ cultures(TOC) to the total cultures at 10e-10 M concentration; 7/7; assay type: functional, Cricetulus griseus, Trachea; conditions: in the assay text read “10e-8 M” for “1 nM”; method in brief: as §1
[6] = tested on: Cricetinae gen. sp.; assay: Activity of compound the was expressed as ratio of active hamster tracheal organ cultures(TOC) to the total cultures at 10e-12 M concentration; 0/6; assay type: functional, Cricetulus griseus, Trachea; conditions: in the assay text read “1 nM” for “10 pM”; method in brief: as §1
[7] = tested on: Cricetinae gen. sp.; assay: Activity of compound the was expressed as ratio of active hamster tracheal organ cultures(TOC) to the total cultures at 10e-8 M concentration; 7/7; assay type: functional, Cricetulus griseus, Trachea; conditions: at 0.01 µM
[8] = tested on: Cricetinae gen. sp.; assay: Activity of compound the was expressed as ratio of active hamster tracheal organ cultures(TOC) to the total cultures at 10e-10 M concentration; 4/15; assay type: functional, Cricetulus griseus, Trachea; conditions: at 0.0001 µM
[9] = molecular target: T1, Ornithine decarboxylase (Mus musculus); assay: TInhibition of the induction of ornithine decarboxylase in mouse epidermis by the tumor promoter 12-O-tetradecanoylphorbol-13-acetate (ODC) at dose 17 nmol
[10] = tested on: Cricetinae gen. sp.; assay: Activity of compound the was expressed as ratio of active hamster tracheal organ cultures(TOC) to the total cultures at 10e-11 M concentration; 1/8; assay type: functional, Cricetulus griseus, Trachea; conditions: at 10 pM
[11] = tested on: Cricetinae gen. sp.; assay: Activity of compound the was expressed as ratio of active hamster tracheal organ cultures(TOC) to the total cultures at 10e-9 M concentration; 14/15; assay type: functional, Cricetulus griseus, Trachea; conditions: at 0.001 µM
[12] = molecular target: T1, Ornithine decarboxylase (Mus musculus); assay: Inhibition of the induction of ornithine decarboxylase in mouse epidermis by the tumor promoter 12-O-tetradecanoylphorbol-13-acetate (ODC) at dose 1.7 nmol
[13] = tested on: Cricetinae gen. sp.; assay: Activity of compound the was expressed as ratio of active hamster tracheal organ cultures(TOC) to the total cultures at 10e-10 M concentration; 1/6; assay type: functional, Cricetulus griseus, Trachea; method in brief: as §1
[14] = molecular target: T1, Ornithine decarboxylase (Mus musculus); assay: Inhibition of the induction of ornithine decarboxylase in mouse epidermis by the tumor promoter 12-O-tetradecanoylphorbol-13-acetate (ODC) at dose 1.7 nmol * Inhibition not significant
[15] = tested on: Cricetinae gen. sp.; assay: Activity of compound the was expressed as ratio of active hamster tracheal organ cultures(TOC) to the total cultures at 10e-9 M concentration; 3/7; assay type: functional, Cricetulus griseus, Trachea; method in brief: as §1
[16] = molecular target: T1, Ornithine decarboxylase (Mus musculus); assay: Inhibition of the induction of ornithine decarboxylase in mouse epidermis by the tumor promoter 12-O-tetradecanoylphorbol-13-acetate (ODC) at dose 17 nmol * p<0.01
[17] = tested on: Cricetinae gen. sp.; assay: Activity of compound the was expressed as ratio of active hamster tracheal organ cultures(TOC) to the total cultures at 10e-8 M concentration; 4/7; assay type: functional, Cricetulus griseus, Trachea; method in brief: as §1
[18] = tested on: Cricetinae gen. sp.; assay: Activity of compound the was expressed as ratio of active hamster tracheal organ cultures(TOC) to the total cultures at 10e-10 M concentration; 1/7; assay type: functional, Cricetulus griseus, Trachea; method in brief: as §1
[19] = molecular target: T1, Ornithine decarboxylase (Mus musculus); assay: Inhibition of the induction of ornithine decarboxylase in mouse epidermis by the tumor promoter 12-O-tetradecanoylphorbol-13-acetate (ODC) at dose 17 nmol * inhibition not significant
[20] = tested on: Cricetinae gen. sp.; assay: Activity of compound the was expressed as ratio of active hamster tracheal organ cultures(TOC) to the total cultures at 10e-9 M concentration; 2/6; assay type: functional, Cricetulus griseus, Trachea; method in brief: as §1
[21] = molecular target: T1, Ornithine decarboxylase (Mus musculus); assay: Inhibition of the induction of ornithine decarboxylase in mouse epidermis by the tumor promoter 12-O-tetradecanoylphorbol-13-acetate (ODC) at dose 1.7 nmol * p<0.001* inhibition not significant
[22] = tested on: Cricetinae gen. sp.; assay: Activity of compound the was expressed as ratio of active hamster tracheal organ cultures(TOC) to the total cultures at 10e-8 M concentration; 6/7; assay type: functional, Cricetulus griseus, Trachea; method in brief: as §1
[23] = molecular target: T1, Ornithine decarboxylase (Mus musculus); assay: Inhibition of the induction of ornithine decarboxylase in mouse epidermis by the tumor promoter 12-O-tetradecanoylphorbol-13-acetate (ODC) at dose 17 nmol
[24] = tested on: Cricetinae gen. sp.; assay: Activity of compound the was expressed as ratio of active hamster tracheal organ cultures(TOC) to the total cultures at 10e-9 M concentration; 4/7; assay type: functional, Cricetulus griseus, Trachea; method in brief: as §1
[25] = tested on: Cricetinae gen. sp.; assay: Activity of compound the was expressed as ratio of active hamster tracheal organ cultures(TOC) to the total cultures at 10e-10 M concentration; 3/7; assay type: functional, Cricetulus griseus, Trachea; method in brief: as §1
[26] = tested on: Cricetinae gen. sp.; assay: Activity of compound the was expressed as ratio of active hamster tracheal organ cultures(TOC) to the total cultures at 10e-11 M concentration; 17/22; assay type: functional, Cricetulus griseus, Trachea
[27] = tested on: Cricetinae gen. sp.; assay: Activity of compound the was expressed as ratio of active hamster tracheal organ cultures(TOC) to the total cultures at 10e-10 M concentration; 21/22; assay type: functional, Cricetulus griseus, Trachea
[28] = tested on: Cricetinae gen. sp.; assay: Activity of compound the was expressed as ratio of active hamster tracheal organ cultures(TOC) to the total cultures at 10e-12 M concentration; 4/15; assay type: functional, Cricetulus griseus, Trachea

inhibition [1]: 80%
inhibition [3]: 77%
Structure (SMILES): CCOC(=O)c1ccc(/C=C(\C)[C@H]2CC2C2=C(C)CCCC2(C)C)cc1 (stereo not given in full)
Activity [2]: 7%
ED50 [4]: 3e-10
Activity [5]: 7%
Activity [6]: 0%

inhibition [9]: 83%
inhibition [12]: 45%
Structure (SMILES): CC1=C(CC/C(C)=C/c2ccc(C(=O)O)cc2)C(C)(C)CCC1
Activity [7]: 7%
Activity [8]: 4 active cultures
Activity [10]: 1 active cultures
ED50 [4]: 3e-10
Activity [11]: 14 active cultures

inhibition [14]: 15%
inhibition [16]: 39%
Structure (SMILES): CCOC(=O)c1ccc(/C=C/c2ccc3c(c2)C2CCC3C2)cc1 (stereo not given)
Activity [13]: 1%
ED50 [4]: 3e-09
Activity [15]: 43%
Activity [17]: 4%

inhibition [19]: 0%
inhibition [21]: 12%
Structure (SMILES): CCOC(=O)c1ccc(C2CC2c2ccc3c(c2)C2CCC3C2)cc1 (stereo not given)
Activity [18]: 1%
Activity [20]: 33%
ED50 [4]: 5e-09
Activity [17]: 4%

inhibition [23]: 56%
inhibition [12]: 33%
Structure (SMILES): CC1=C(/C=C/C(C)=C/C=C/c2ccc(C(=O)O)cc2)C(C)(C)CCC1 [PELRETIN]
Activity [22]: 6%
Activity [24]: 57%
Activity [25]: 3%
ED50 [4]: 4e-10

Structure (SMILES): CC1(C)CCC(C)(C)c2cc(-c3ccc4cc(C(=O)O)ccc4c3)ccc21
Activity [26]: 17%
Activity [27]: 21%
ED50 [4]: 3e-12
Activity [28]: 4%
